According to ChEMBL document CHEMBL1121364, “Nucleoside conjugates as potential antitumor agents. 3. Synthesis and antitumor activity of 1-(beta-D-arabinofuranosyl)cytosine conjugates of corticosteroids” (1980):

Tests used:
L1210 [1] = assay: Antitumor activity in the mice with intraperitoneal implanted L1210 lymphoid leukemia at the dose 9.2 and 13.2 mg/kg/day x 5 was determined as percentage increase in the life span as compared with control tumor bearers; format: functional, Mus musculus
In short: (§1)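 C3D2F1/J female mice (C3H/HeJ female × DBA/2J male), groups of six to eight, average weight 25 g. Inoculated ip with 1 × 10^6 L1210 ascites cells taken from DBA/2Ha donor mice bearing 3-5 day old tumors. Compounds were dissolved in 0.154 N NaOH, neutralized with 0.154 N HCl (final 0.9% NaCl), and given ip daily for 5 days from 24 h post-implant. Median survival T/C; ILS = (T/C − 1) × 100; 30-day survivors counted.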

L1210 [2] = assay: Antitumor activity in mice with intraperitoneal implanted L1210 lymphoid leukemia at the dose 18 and 27.7 mg/kg/day x 5 was determined as weight change (g/mouse) on 8th day; format: functional
In short: (§2)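 C3D2F1/J female mice (C3H/HeJ × DBA/2J), groups of six to eight, average 25 g, inoculated ip with 1 × 10^6 L1210 ascites cells taken from DBA/2Ha donor mice carrying 3-5 day tumors. Compound dissolved in 0.154 N NaOH, then neutralized with 0.154 N HCl to give 0.9% NaCl. Given ip daily for 5 consecutive days starting 24 h after implantation. Body weight change per mouse recorded on day 8.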

L1210 [3] = assay: Antitumor activity in mice with intraperitoneal implanted L1210 lymphoid leukemia at the dose 9.2 and 13.2 mg/kg/day x 5 was determined as weight change (g/mouse) on 8th day; format: functional; in short: as §2
L1210 [4] = assay: Antitumor activity in the mice with intraperitoneal implanted L1210 lymphoid leukemia at the dose 9.2 and 13.2 mg/kg/day x 5 was determined as Survival time in days; Range is 11-28 days; format: functional, Mus musculus; in short: as §1
L1210 [5] = assay: Antitumor activity in the mice with intraperitoneal implanted L1210 lymphoid leukemia at the dose of 18 and 27.7 mg/kg/day x 5 was determined as mean survival of treated group compared to untreated; 13/9; format: functional, Mus musculus; in short: as §1
L1210 [6] = assay: Antitumor activity in the mice with intraperitoneal implanted L1210 lymphoid leukemia at the dose 18 and 27.7 mg/kg/day x 5 was determined as percentage increase in the life span as compared with control tumor bearers; format: functional, Mus musculus
In short: (§3)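 Female C3D2F1/J mice (C3H/HeJ × DBA/2J), groups of six to eight, average weight 25 g. Each mouse got 1 × 10^6 L1210 ascites cells ip, taken from DBA/2Ha donor mice bearing 3-5 day tumors. Compound was dissolved in 0.154 N NaOH and neutralized with 0.154 N HCl (final 0.9% NaCl). Dosed ip daily ×5, starting 24 h after implant. Recorded body weight change on day 8, survival range, median survival and 30-day survivors. ILS = (T/C − 1) × 100.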

L1210 [7] = assay: Antitumor activity in the mice with intraperitoneal implanted L1210 lymphoid leukemia at the dose of 9.2 and 13.2 mg/kg/day x 5 was determined as mean survival of treated group compared to untreated; 15/11; format: functional, Mus musculus
L1210 [8] = assay: Antitumor activity in the mice with intraperitoneal implanted L1210 lymphoid leukemia at the dose 18 and 27.7 mg/kg/day x 5 was determined as Survival time in days; Range is 9-17 days; format: functional, Mus musculus; in short: as §3
L1210 [9] = assay: Antitumor activity in the mice with intraperitoneal implanted L1210 lymphoid leukemia at the dose 18 and 27.7 mg/kg/day x 5 was determined and number of animals survived on 30 th day were reported; 0/8; format: functional, Mus musculus; in short: as §3
L1210 [10] = assay: Antitumor activity in the mice with intraperitoneal implanted L1210 lymphoid leukemia at the dose 9.2 and 13.2 mg/kg/day x 5 was determined and number of animals survived on 30 th day were reported; 0/6; format: functional, Mus musculus; in short: as §1
L1210 [11] = assay: Antitumor activity in the mice with intraperitoneal implanted L1210 lymphoid leukemia at the dose of 18.2 mg/kg/day x 5 was determined as mean survival of treated group compared to untreated; 14.5/10; format: functional, Mus musculus; in short: as §1
L1210 [12] = assay: Antitumor activity in the mice with intraperitoneal implanted L1210 lymphoid leukemia at the dose 25 mg/kg/day x 5 was determined as percentage increase in the life span as compared with control tumor bearers; format: functional; settings: Mus musculus, L1210, ip; in short: as §3
L1210 [13] = assay: Antitumor activity in the mice with intraperitoneal implanted L1210 lymphoid leukemia at the dose of 5 mg/kg/day x 5 was determined as mean survival of treated group compared to untreated; 13.5/9; format: functional, Mus musculus; in short: as §1
L1210 [14] = assay: Antitumor activity in the mice with intraperitoneal implanted L1210 lymphoid leukemia at the dose 25 mg/kg/day x 5 was determined as Survival time in days; Range is 9-16 days; format: functional, Mus musculus; in short: as §3
L1210 [15] = assay: Antitumor activity in the mice with intraperitoneal implanted L1210 lymphoid leukemia at the dose 5 mg/kg/day x 5 was determined as Survival time in days; Range is 9-22 days; format: functional, Mus musculus; in short: as §3
L1210 [16] = assay: Antitumor activity in mice with intraperitoneal implanted L1210 lymphoid leukemia at the dose 5 mg/kg/day x 5 was determined as weight change (g/mouse) on 8th day; format: functional; in short: as §2
L1210 [17] = assay: Antitumor activity in the mice with intraperitoneal implanted L1210 lymphoid leukemia at the dose 18.2 mg/kg/day x 5 was determined as Survival time in days; Range is 10-19 days; format: functional, Mus musculus; in short: as §3
L1210 [18] = assay: Antitumor activity in the mice with intraperitoneal implanted L1210 lymphoid leukemia at the dose 18.2 mg/kg/day x 5 was determined and number of animals survived on 30 th day were reported; 0/8; format: functional, Mus musculus; in short: as §3
L1210 [19] = assay: Antitumor activity in the mice with intraperitoneal implanted L1210 lymphoid leukemia at the dose 9.2 mg/kg/day x 5 was determined as percentage increase in the life span as compared with control tumor bearers; format: functional; settings: Mus musculus, L1210, ip; in short: as §1
L1210 [20] = assay: Antitumor activity in the mice with intraperitoneal implanted L1210 lymphoid leukemia at the dose 5 mg/kg/day x 5 was determined and number of animals survived on 30 th day were reported; 0/7; format: functional, Mus musculus; in short: as §3
L1210 [21] = assay: Antitumor activity in the mice with intraperitoneal implanted L1210 lymphoid leukemia at the dose 9.2 mg/kg/day x 5 was determined and number of animals survived on 30 th day were reported; 1/7; format: functional, Mus musculus; in short: as §1
L1210 [22] = assay: Antitumor activity in mice with intraperitoneal implanted L1210 lymphoid leukemia at the dose 25 mg/kg/day x 5 was determined as weight change (g/mouse) on 8th day; format: functional; in short: as §2
L1210 [23] = assay: Antitumor activity in the mice with intraperitoneal implanted L1210 lymphoid leukemia at the dose 9.2 mg/kg/day x 5 was determined as Survival time in days; Range is 14-42 days; format: functional, Mus musculus; in short: as §1
L1210 [24] = assay: Antitumor activity in the mice with intraperitoneal implanted L1210 lymphoid leukemia at the dose 18.2 mg/kg/day x 5 was determined as percentage increase in the life span as compared with control tumor bearers; format: functional; settings: Mus musculus, L1210, ip; in short: as §3
L1210 [25] = assay: Antitumor activity in mice with intraperitoneal implanted L1210 lymphoid leukemia at the dose 18.2 mg/kg/day x 5 was determined as weight change (g/mouse) on 8th day; format: functional; in short: as §2
L1210 [26] = assay: Antitumor activity in the mice with intraperitoneal implanted L1210 lymphoid leukemia at the dose 25 mg/kg/day x 5 was determined and number of animals survived on 30 th day were reported; 0/8; format: functional, Mus musculus; in short: as §3
L1210 [27] = assay: Antitumor activity in the mice with intraperitoneal implanted L1210 lymphoid leukemia at the dose of 9.2 mg/kg/day x 5 was determined as mean survival of treated group compared to untreated; 17/9; format: functional, Mus musculus
L1210 [28] = assay: Antitumor activity in mice with intraperitoneal implanted L1210 lymphoid leukemia at the dose 9.2 mg/kg/day x 5 was determined as weight change (g/mouse) on 8th day; format: functional; in short: as §2
L1210 [29] = assay: Antitumor activity in the mice with intraperitoneal implanted L1210 lymphoid leukemia at the dose 5 mg/kg/day x 5 was determined as percentage increase in the life span as compared with control tumor bearers; format: functional; settings: Mus musculus, L1210, ip; in short: as §3

C[C@H]1C[C@@H]2[C@H]([C@@H](O)C[C@@]3(C)[C@H]2CC[C@]3(O)C(=O)CO)[C@@]2(C)C=CC(=O)C=C12.Nc1ccn([C@@H]2O[C@H](CO)[C@@H](O)[C@@H]2O)c(=O)n1
ILS (L1210 [1]): 36% | Weight change (L1210 [2]): -1.38 g mouse-1 | Weight change (L1210 [3]): -2.38 g mouse-1 | Survival time (L1210 [4]): 11 days | T/C (L1210 [5]): 13 | ILS (L1210 [6]): 44% | T/C (L1210 [7]): 15 | Survival time (L1210 [8]): 9 days | Survivors (L1210 [9]): 0 | Survivors (L1210 [10]): 0

Nc1ccn([C@@H]2O[C@H](CO)[C@@H](O)[C@@H]2O)c(=O)n1 [CYTARABINE]
T/C (L1210 [11]): 14.5 | ILS at 25 mg/kg/day (L1210 [12]): 19% | T/C (L1210 [13]): 13.5 | Survival time (L1210 [14]): 9 days | Survival time (L1210 [15]): 9 days | Weight change (L1210 [16]): 2 g mouse-1 | Survival time (L1210 [17]): 10 days | Survivors (L1210 [18]): 0 | ILS at 9.2 mg/kg/day (L1210 [19]): 89% | Survivors (L1210 [20]): 0 | Survivors (L1210 [21]): 1 | Weight change (L1210 [22]): -3.8 g mouse-1 | Survival time (L1210 [23]): 14 days | ILS at 18.2 mg/kg/day (L1210 [24]): 45% | Weight change (L1210 [25]): -3.64 g mouse-1 | Survivors (L1210 [26]): 0 | T/C (L1210 [27]): 17 | Weight change (L1210 [28]): -0.63 g mouse-1 | ILS at 5 mg/kg/day (L1210 [29]): 50%
